Results: ChEMBL document CHEMBL1136777, “Synthesis, anticancer activity, and inhibition of tubulin polymerization by conformationally restricted analogues of lavendustin A” (J Med Chem, 2003)

Key:
CCRF-CEM = experiment: Antiproliferative activity against human leukemia CCRF-CEM cell line; assay type: functional
How it was run: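 Suspension leukemia line grown in RPMI 1640 with 5% fetal bovine serum and 2 mM L-glutamine and preincubated 24 h. Drug was given at five concentrations for 48 h at 37 °C. Settled cells were fixed with 80% TCA (16% final), stained with sulforhodamine B, and read at 515 nm. GI50 was set at 50% reduction in net protein increase versus time-zero wells.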

SN12C = experiment: Antiproliferative activity against human renal SN12C cell line; assay type: functional
How it was run: (§1)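 Adherent lines grown in RPMI 1640 with 5% fetal bovine serum and 2 mM L-glutamine, plated at 5000–40 000 cells/well and preincubated 24 h. Five drug concentrations were added for 48 h at 37 °C. Cells were fixed with cold TCA (10% final), stained with sulforhodamine B, and read at 515 nm. GI50 is the concentration giving 50% reduction in net protein increase relative to time-zero wells.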

Tubulin = Tubulin (Bos taurus, UniProt Q6B856+Q862F3); experiment: Inhibition of tubulin polymerization was determined at 1.2 mg/mL concentration; assay type: functional
Tubulin, sequence (Q6B856 whole entry): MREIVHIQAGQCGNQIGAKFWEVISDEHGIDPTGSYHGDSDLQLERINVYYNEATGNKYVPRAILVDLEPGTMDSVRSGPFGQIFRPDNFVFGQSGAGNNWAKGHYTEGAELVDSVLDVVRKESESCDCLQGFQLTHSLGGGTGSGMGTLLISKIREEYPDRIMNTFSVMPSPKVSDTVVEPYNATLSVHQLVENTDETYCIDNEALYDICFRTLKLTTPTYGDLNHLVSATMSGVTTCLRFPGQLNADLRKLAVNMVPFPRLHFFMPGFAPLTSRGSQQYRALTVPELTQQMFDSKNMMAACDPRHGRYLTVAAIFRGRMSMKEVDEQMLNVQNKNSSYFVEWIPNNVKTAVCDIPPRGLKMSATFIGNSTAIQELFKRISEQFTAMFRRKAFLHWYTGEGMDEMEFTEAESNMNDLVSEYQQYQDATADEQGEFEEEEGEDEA
Tubulin, sequence (Q862F3 whole entry): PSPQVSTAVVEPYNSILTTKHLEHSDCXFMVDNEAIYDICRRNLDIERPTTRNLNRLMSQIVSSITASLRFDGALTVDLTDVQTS

OVCAR-3 = experiment: Antiproliferative activity against human ovarian OVCAR-3 cell line; assay type: functional; how it was run: as §1
[1] = test system: MDA-MB-435 (Homo sapiens); experiment: Antiproliferative activity against human breast MDA-MB-435 cell line
HOP-62 = experiment: Antiproliferative activity against human lung HOP-62 cell line; assay type: functional; how it was run: as §1
SF-539 = experiment: Antiproliferative activity against human CNS SF-539 cell line; assay type: functional; how it was run: as §1
HCT-116 = experiment: Antiproliferative activity against human colon HCT116 cell line; assay type: functional; how it was run: as §1
[2] = Mean graph midpoint for growth inhibition of all human cancer cells was determined; assay type: functional, Cancer cell lines; set-up: unit: µM
How it was run: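 Average of GI50 values over about 55 cell lines from the 48-h sulforhodamine B growth assay. Test range was 10^-4 to 10^-8 M, and values beyond it were set to those limits. Compounds with a first MGM of 10 μM or less were tested a second time and a standard deviation was calculated.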

DU-145 = experiment: Antiproliferative activity against human prostate DU-145 cell line; assay type: functional; how it was run: as §1
UACC-62 = experiment: Antiproliferative activity against human melanoma UACC-62 cell line; assay type: functional; how it was run: as §1

| GI50 (CCRF-CEM) [µM] | IC50 (Tubulin) [µM] | GI50 (OVCAR-3) [µM] | GI50 [1] [µM] | GI50 (HCT-116) [µM] | GI50 (DU-145) [µM] | SMILES | GI50 (SN12C) [µM] | GI50 (HOP-62) [µM] | GI50 (SF-539) [µM] | MGM [2] | GI50 (UACC-62) [µM] |
| --- | --- | --- | --- | --- | --- | --- | --- | --- | --- | --- | --- |
| 0.3 | 3.7 | 2.8 | 2.9 | 10.5 | 12.7 | O=C(NCCc1ccccc1)c1cc(C#Cc2cc(O)ccc2O)ccc1O | 5.7 | 10.3 | 9.6 | 3.8 | 1.9 |
| 3.2 | 1.4 | 3.2 | 0.5 | 5.3 | 4.2 | COc1ccc(OC)c(CCc2ccc(O)c(C(=O)NCCc3ccc(F)cc3)c2)c1 | 15.8 | 15 | 3.2 | 6.9 | 6.6 |
| 1.8 | 2.9 | 2.7 | 3.8 | 1.9 | 11 | O=C(NCCc1ccc(F)cc1)c1cc(/C=C/c2cc(O)ccc2O)ccc1O | 5.6 | 8.8 | 2.2 | 3.5 | 2.1 |
| – | 5.5 | 4.4 | 3.9 | 12.5 | 14.5 | O=C(NCCc1ccccc1)c1cc(CCc2cc(O)ccc2O)ccc1O | 49.8 | 13.9 | – | 6.4 | 11 |
| 2.1 | 4 | 2.9 | 4 | 1.8 | 10.1 | O=C(NCCc1ccccc1)c1cc(/C=C/c2cc(O)ccc2O)ccc1O | 5.1 | 9.3 | 2.4 | 3.8 | 2 |
| 0.2 | 5.4 | 1 | 1.7 | 3.5 | 1.8 | O=C(NCCc1ccccc1)c1cc(/C=C\c2cc(O)ccc2O)ccc1O | 6.8 | 3 | 1.6 | 1.4 | 2.1 |
| 2.4 | 1.4 | 1.4 | 0.6 | 4 | 1.7 | COc1ccc(OC)c(CC(=O)c2ccc(O)c(C(=O)NCCc3ccc(F)cc3)c2)c1 | 4.3 | 1.5 | – | 3.6 | 4 |
| 5.1 | 6.2 | 2.4 | 3.2 | 3.6 | 7.4 | CCCCCCNC(=O)c1cc(CCc2cc(O)ccc2O)ccc1O | 2.2 | 7.4 | 2.2 | 4.4 | 3.3 |
| 1.3 | 4.2 | 2.1 | 12.9 | 3.8 | 15.2 | O=C(NCCc1ccc(F)cc1)c1cc(/C=C\c2cc(O)ccc2O)ccc1O | 4 | 6.3 | 3.8 | 3.5 | 2.3 |
| – | > 40 | 6.7 | 2.5 | 12 | > 100 | COc1ccc(OC)c(C#Cc2ccc(OC)c(C(=O)NCCc3ccccc3)c2)c1 | > 100 | > 100 | > 100 | 40.7 | 24.4 |
| 3.4 | > 40 | 4.2 | 2.1 | 3.8 | > 100 | COc1ccc(OC)c(/C=C\c2ccc(OC)c(C(=O)NCCc3ccc(F)cc3)c2)c1 | 6.4 | 8.1 | 5.9 | 4.5 | 3.5 |
| 7.9 | > 40 | > 100 | > 100 | 6.9 | > 100 | CCCCCCNC(=O)c1cc(C#Cc2cc(OC)ccc2OC)ccc1OC | > 100 | 11.8 | > 100 | 31.6 | 56.8 |
| 36.8 | > 40 | 13.6 | > 100 | 37.7 | 43.6 | COC(=O)c1cc(C#Cc2cc(OC)ccc2OC)ccc1OC | 37.9 | – | 81.1 | 30.9 | 29.3 |
| 1.2 | 4.2 | 1.7 | 4.5 | 3.9 | 10.5 | CCCCCCNC(=O)c1cc(/C=C\c2cc(O)ccc2O)ccc1O | 11.6 | 8.3 | 3.3 | 4.1 | 5.8 |
| 24.7 | > 40 | 16.1 | 10.3 | 21.1 | 45.6 | CCCCCCNC(=O)c1cc(/C=C\c2cc(OC)ccc2OC)ccc1OC | 63.1 | 31.9 | 23.6 | 16.6 | 25 |
| 55 | > 40 | 24.4 | 8.8 | 32.3 | 26.9 | COc1ccc(OC)c(C#Cc2ccc(OC)c(C(=O)O)c2)c1 | 38.2 | 25.6 | 38.5 | 18.6 | 22.6 |
| 12.3 | > 40 | 5 | 3 | 47.3 | > 100 | COc1ccc(OC)c(/C=C\c2ccc(OC)c(C(=O)NCCc3ccccc3)c2)c1 | > 100 | > 100 | > 100 | 38.9 | 16.4 |
| 0.29 | 6.4 | 11 | 13 | 9.2 | 18 | O=C(NCCc1ccc(F)cc1)c1cc(NCc2cc(O)ccc2O)ccc1O | 7.7 | 12 | 9.2 | 0.35 | 7.8 |
| – | 5 | – | – | – | – | CCCCCCNC(=O)c1cc(/C=C/c2cc(O)ccc2O)ccc1O | – | – | – | – | – |
| 0.4 | 9.7 | 1 | 2.3 | 1 | 8 | O=C(NCCc1ccc(F)cc1)c1cc(CCc2cc(O)ccc2O)ccc1O | 2.1 | 2.6 | 1.8 | 2.8 | 2.8 |
| 4.7 | > 40 | – | 1.2 | 4.7 | > 100 | COc1ccc(OC)c(C#Cc2ccc(OC)c(C(=O)NCCc3ccc(F)cc3)c2)c1 | > 100 | 4.9 | – | 11.5 | 6 |

| SMILES | GI50 (CCRF-CEM) [µM] | IC50 (Tubulin) [µM] | GI50 (OVCAR-3) [µM] | GI50 [1] [µM] | GI50 (HCT-116) [µM] | GI50 (DU-145) [µM] | GI50 (SN12C) [µM] | GI50 (HOP-62) [µM] | GI50 (SF-539) [µM] | MGM [2] | GI50 (UACC-62) [µM] |
| --- | --- | --- | --- | --- | --- | --- | --- | --- | --- | --- | --- |
| COC(=O)c1cc(/C=C\c2cc(OC)ccc2OC)ccc1OC | – | > 40 | 4.9 | 10.9 | 20.1 | 18.1 | 30.2 | 32.9 | 10.6 | 15.5 | 14.8 |
